ChEMBL document CHEMBL1122037, “Use of adenine nucleotide derivatives to assess the potential of exo-active-site-directed reagents as species- or isozyme-specific enzyme inactivators. 4. Interactions of adenosine 5'-triphosphate derivatives with adenylate kinases from Escherichia coli and rat tissues” (J Med Chem, 1982)
pKi: −log10 of the molar value. “And” between values parts separate entries of the source, which are not always exact repeats. Identical values can stand only once.

Assays:
Rattus norvegicus [1] = organism: Rattus norvegicus; experiment: Ability to inhibit rat adenylate kinase II, activity expressed as Maximum velocity; format: ADME
Method in brief: (§1)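 Coupled spectrophotometric assay (pyruvate kinase/lactate dehydrogenase, NADH oxidation) in 0.1 M Tris-HCl pH 7.6 with 2 mM MgSO4, 0.12 M KCl, 0.31 mM PEP, 0.38 mM NADH and 0.25 mM AMP. Derivatives were added as 1:1 Mg complexes. KM was obtained from linear Lineweaver-Burk plots using five or more substrate levels spanning 0.5–4.0 × KM. Inhibition was typed as competitive or noncompetitive versus ATP.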

Rattus norvegicus [2] = organism: Rattus norvegicus; experiment: Ability to inhibit rat adenylate kinase III, activity expressed as half-maximal velocity; format: ADME; method in brief: as §1
Rattus norvegicus [3] = organism: Rattus norvegicus; experiment: Ability to inhibit rat adenylate kinase II, activity expressed as half-maximal velocity; format: ADME; conditions: in vitro; method in brief: as §1
[4] = target: Adenylate kinase (Escherichia coli) (UniProt P69441); experiment: Ability to inactivate adenylate kinase was determined, after exposing enzyme to mM levels of MgATP at pH 7.6
Rattus norvegicus [5] = organism: Rattus norvegicus; experiment: Ability to inhibit rat adenylate kinase III, activity expressed as Maximum velocity; format: ADME; conditions: in vitro; method in brief: as §1
Escherichia coli [6] = experiment: Ability to inactivate Escherichia coli adenylate kinase after exposing enzyme to 0 mM levels of MgATP at concentration of 4.5mM, pH 7.6 for 6 h; format: functional
Method in brief: (§2)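 E. coli B enzyme, partially purified 27-fold (fraction IV), exposed 6 h at 22 °C, pH 7.6, to the Mg2+ 1:1 complex of the ATP derivative in the Tris/MgSO4/KCl reaction buffer, with or without MgATP. Aliquots withdrawn at intervals and assayed spectrophotometrically with 1 mM ATP. Activity was compared with controls lacking the derivative. Read-out is % inactivation after 6 h.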

Rattus norvegicus [7] = organism: Rattus norvegicus; experiment: Ability of the 1.10 mM compound to inactivate rat muscle adenylate kinase was determined, after exposing enzyme to 2.2 mM levels of ATP activity expressed as percent loss of inactivation
Method in brief: (§3)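 Rat muscle enzyme preincubated at 22 °C with the 1:1 Mg2+ complex of the derivative, alone or with added AMP or ATP. Aliquots were assayed at intervals in the coupled system containing 1 mM ATP, alongside controls lacking the derivative. Half-time of inactivation was taken from pseudo-first-order plots, or % activity loss at 5–6 h was reported.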

Escherichia coli [8] = experiment: Ability to inhibit Escherichia coli adenylate kinase II, activity expressed as Maximum velocity; format: ADME; conditions: in vitro; method in brief: as §1
[9] = target: T1, GTP:AMP phosphotransferase AK3, mitochondrial (Rattus norvegicus, UniProt P29411); experiment: Ability to inhibit rat adenylate kinase III, activity expressed as Inhibition constant; Competitive inhibition; method in brief: as §1
Escherichia coli [10] = experiment: Ability inactivate Escherichia coli adenylate kinase was determined, after exposing enzyme to mM levels of MgATP at pH 7.6; method in brief: as §2
[11] = target: Adenylate kinase 2, mitochondrial (Rattus norvegicus, UniProt P29410); experiment: Ability to inhibit rat adenylate kinase II, activity expressed as Inhibition constant; method in brief: as §1
Escherichia coli [12] = experiment: Ability to inhibit Escherichia coli adenylate kinase II activity expressed as Maximum velocity; format: ADME
Method in brief: (§4)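 E. coli B adenylate kinase, partially purified 27-fold (streptomycin, ammonium sulfate fractionation, DEAE-cellulose; fraction IV). ATP derivatives tested as 1:1 Mg²⁺ complexes as phosphate donor. Coupled PK/LDH NADH-oxidation spectrophotometric assay in 0.1 M Tris-HCl pH 7.6 with 2 mM MgSO₄, 0.12 M KCl, 0.31 mM PEP, 0.38 mM NADH and 0.25 mM AMP. Constants came from linear Lineweaver-Burk plots of initial velocity, using ≥5 substrate levels across 0.5–4.0 × KM.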

[13] = target: Adenylate kinase (Escherichia coli) (UniProt P69441); experiment: Ability to inhibit Escherichia coli adenylate kinase II activity expressed as half maximal velocity
Escherichia coli [14] = experiment: Ability of 13.2 mM compound to inactivate Escherichia coli adenylate kinase was determined, after exposing enzyme to 10.7 mM levels of MgATP after 6 hr at 22 degree C; method in brief: as §2
Escherichia coli [15] = experiment: Ability of 13.2 mM compound to inactivate Escherichia coli adenylate kinase was determined, after exposing enzyme to 0 mM levels of MgATP after 6 hr at 22 degree C; method in brief: as §2
[16] = target: Adenylate kinase 2, mitochondrial (Rattus norvegicus) (UniProt P29410); experiment: Ability to inhibit rat adenylate kinase II, […]
Method in brief: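 Rat adenylate kinase isozyme II. ATP derivatives were used as 1:1 Mg²⁺ complexes and varied against ATP as phosphate donor. Coupled PK/LDH NADH-oxidation spectrophotometric assay in 0.1 M Tris-HCl pH 7.6 with 2 mM MgSO₄, 0.12 M KCl, 0.31 mM PEP, 0.38 mM NADH and 0.25 mM AMP. Inhibition type was assigned as competitive or noncompetitive with respect to ATP from initial-velocity kinetics.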

Escherichia coli [17] = experiment: Ability to inhibit Escherichia coli adenylate kinase II activity expressed as half maximal velocity; format: ADME, organism-based; conditions: in vivo; method in brief: as §4
[18] = system: Adenylate kinase, muscle isozyme (Rattus norvegicus); experiment: Ability of the 1.14 mM compound to inactivate rat muscle adenylate kinase was determined, after exposing enzyme to 0 mM levels of MgATP, activity expressed as percent loss of inactivation
[19] = system: Adenylate kinase, muscle isozyme (Rattus norvegicus); experiment: Ability of the 0.094 mM compound to inactivate rat muscle adenylate kinase was determined, after exposing enzyme to 1.4 mM levels of ATP activity expressed as % loss of inactivation
Rattus norvegicus [20] = organism: Rattus norvegicus; experiment: Ability of the 1.42 mM compound to inactivate rat muscle adenylate kinase was determined, after exposing enzyme to 2.2 mM levels of ATP activity expressed as percent loss of inactivation; method in brief: as §3
Escherichia coli [21] = experiment: Ability to inactivate Escherichia coli adenylate kinase after exposing enzyme to 0 mM levels of MgATP at concentration of 13.5 mM, pH 7.6; method in brief: as §2
Escherichia coli [22] = experiment: Ability to inactivate Escherichia coli adenylate kinase after exposing enzyme to 0 mM levels of MgATP at concentration of 8.1 mM, pH 7.6; method in brief: as §2
[23] = target: Adenylate kinase (Escherichia coli) (UniProt P69441); experiment: Ability of the 9 mM compound to inactivate adenylate kinase was determined, after exposing enzyme to 0 mM levels of MgATP in 6 h at 22 degree C
Escherichia coli [24] = experiment: Ability to inactivate adenylate kinase was determined, after exposing enzyme to mM levels of MgATP at pH 7.6 at a concentration of 9.9; method in brief: as §2
Escherichia coli [25] = experiment: Ability to inactivate adenylate kinase was determined, after exposing enzyme to mM levels of MgATP at pH 7.6 at a concentration of 9.7; method in brief: as §2
Escherichia coli [26] = experiment: Ability to inactivate adenylate kinase was determined, after exposing enzyme to mM levels of MgATP at pH 7.6 at a concentration of 26.0; method in brief: as §2
Rattus norvegicus [27] = organism: Rattus norvegicus; experiment: Ability of to inactivate rat muscle adenylate kinase was determined activity expresses as Percent loss of inactivation; method in brief: as §3
[28] = target: T1, GTP:AMP phosphotransferase AK3, mitochondrial; experiment: Ability to inhibit rat adenylate kinase III, activity expressed as Inhibition constant; method in brief: as §1
Escherichia coli [29] = experiment: Ability to inactivate Escherichia coli adenylate kinase after exposing enzyme to 0 mM levels of MgATP at concentration of 11.8 mM, pH 7.6; method in brief: as §2

Compound `O=C(CI)NCCCCCCCCNc1ncnc2c1ncn2[C@@H]1O[C@H](COP(=O)(O)OP(=O)(O)OP(=O)(O)O)[C@@H](O)[C@H]1O` has a Vmax (Rattus norvegicus [1]) of 5%, a Km (Rattus norvegicus [2]) of 1100 µM and a Km (Rattus norvegicus [3]) of 400 µM. The Inactivation [4] was 12% and the Vmax (Rattus norvegicus [5]) was 6%.
For `O=C(CI)NCCCCCCCNc1ncnc2c1ncn2[C@@H]1O[C@H](COP(=O)(O)OP(=O)(O)OP(=O)(O)O)[C@@H](O)[C@H]1O`, the Inactivation (Escherichia coli [6]) was 7% and the Loss of inactivation (Rattus norvegicus [7]) was 20%.
`NCCCCCCNc1nc2c(N)ncnc2n1C1O[C@H](COP(=O)(O)OP(=O)(O)OP(=O)(O)O)[C@@H](O)[C@H]1O` (stereo partly drawn) was tested, and the Vmax (Escherichia coli [8]) was 0%.
`CN(CCCCN(C)c1ncnc2c1ncn2[C@@H]1O[C@H](COP(=O)(O)OP(=O)(O)OP(=O)(O)O)[C@@H](O)[C@H]1O)C(=O)CCCCCCNC(=O)CI` gave a pKi [9] of 2.68, an Inactivation (Escherichia coli [10]) of 2% and a pKi [11] of 2.80. It also gave a Vmax (Rattus norvegicus [1]) of 0%, a Vmax (Escherichia coli [12]) of 0% and a Vmax (Rattus norvegicus [5]) of 0%.
`CN(CCCN(C)C(=O)CCCCNc1ncnc2c1ncn2[C@@H]1O[C@H](COP(=O)(O)OP(=O)(O)OP(=O)(O)O)[C@@H](O)[C@H]1O)C(=O)CCCCNC(=O)OCc1ccccc1` showed a Vmax (Escherichia coli [8]) of 0%.
Compound `CN(CCCCCCN(C)c1ncnc2c1ncn2[C@@H]1O[C@H](COP(=O)(O)OP(=O)(O)OP(=O)(O)O)[C@@H](O)[C@H]1O)C(=O)CCCCCCNC(=O)CI` has a pKi [9] of 2.66, a pKi [11] of 2.74 and a Vmax (Rattus norvegicus [1]) of 0%. For the same compound, the Inactivation [13] was 0% and the Vmax (Rattus norvegicus [5]) was 0%.
With `O=C(CI)NCCCCCNc1ncnc2c1ncn2[C@@H]1O[C@H](COP(=O)(O)OP(=O)(O)OP(=O)(O)O)[C@@H](O)[C@H]1O` the pKi [9] was 2.21, the Vmax (Rattus norvegicus [1]) was 21% and the Inactivation (Escherichia coli [14]) was 36%. For the same compound, the Inactivation (Escherichia coli [15]) was 37%, the Km (Rattus norvegicus [2]) was 400 µM and the Km (Rattus norvegicus [3]) was 1000 µM. It also gave a Vmax (Rattus norvegicus [5]) of 9%.
`NC(=O)CI` was tested, and the Loss of inactivation [16] was 0%.
With `NCCCCCNc1ncnc2c1ncn2C1O[C@H](COP(=O)(O)OP(=O)(O)OP(=O)(O)O)[C@@H](O)[C@H]1O` (stereo partly drawn) the Vmax (Escherichia coli [8]) was 0%.
`Nc1ncnc2c1ncn2[C@@H]1O[C@H](COP(=O)(O)OP(=O)(O)OP(=O)(O)O)[C@@H](O)[C@H]1O` [ADENOSINE TRIPHOSPHATE] showed a Vmax (Rattus norvegicus [1]) of 100%, a Km (Rattus norvegicus [2]) of 90 µM and a Vmax (Escherichia coli [12]) of 100%. For the same compound, the Km (Rattus norvegicus [3]) was 90 µM, the Km (Escherichia coli [17]) was 60 µM and the Vmax (Rattus norvegicus [5]) was 100%.
With `Nc1ncnc2c1nc(NCCCCCCNC(=O)CI)n2[C@@H]1O[C@H](COP(=O)(O)OP(=O)(O)OP(=O)(O)O)[C@@H](O)[C@H]1O` the pKi [11] was 3.52.
For `CC(=O)NCCCCCCCCNc1ncnc2c1ncn2C1O[C@H](COP(=O)(O)O)[C@@H](O)[C@H]1O` (stereo partly drawn), the Loss of inactivation [18] was 0%.
Work on `O=C(CI)NCCCCCCCCNc1ncnc2c1ncn2C1O[C@H](CO)[C@@H](O)[C@H]1O` (stereo partly drawn) yielded a Loss of inactivation [19] of 30%.
`O=C(CI)NCCCC(=O)NCCCCCCNc1ncnc2c1ncn2[C@@H]1O[C@H](COP(=O)(O)OP(=O)(O)OP(=O)(O)O)[C@@H](O)[C@H]1O` was tested, and the Loss of inactivation (Rattus norvegicus [20]) was 0%.
With `O=C(CI)NCCCCCC(=O)NCCCCNc1ncnc2c1ncn2[C@@H]1O[C@H](COP(=O)(O)OP(=O)(O)OP(=O)(O)O)[C@@H](O)[C@H]1O` the Inactivation (Escherichia coli [21]) was 5%.
`O=C(CI)NCCCCCCC(=O)NCCCCCCNc1ncnc2c1ncn2[C@@H]1O[C@H](COP(=O)(O)OP(=O)(O)OP(=O)(O)O)[C@@H](O)[C@H]1O` gave an Inactivation (Escherichia coli [22]) of 4%.
Work on `O=C(CI)NCCCCNc1ncnc2c1ncn2[C@@H]1O[C@H](COP(=O)(O)OP(=O)(O)OP(=O)(O)O)[C@@H](O)[C@H]1O` yielded an Inactivation [23] of 2%.
`O=C(CI)NCCCCCCNc1ncnc2c1ncn2[C@@H]1O[C@H](COP(=O)(O)OP(=O)(O)OP(=O)(O)O)[C@@H](O)[C@H]1O` was tested, and the Inactivation (Escherichia coli [24]) was 25%, the Inactivation (Escherichia coli [25]) was 25% and the Inactivation (Escherichia coli [26]) was 46% and 47%. The Loss of inactivation (Rattus norvegicus [27]) was 8%.
For `CC(=O)NCCCCCCNc1nc2c(N)ncnc2n1C1O[C@H](COP(=O)(O)OP(=O)(O)OP(=O)(O)O)[C@@H](O)[C@H]1O` (stereo partly drawn), the Vmax (Escherichia coli [8]) was 0%.
Compound `CN(CCCCCCN(C)c1ncnc2c1ncn2[C@@H]1O[C@H](COP(=O)(O)OP(=O)(O)OP(=O)(O)O)[C@@H](O)[C@H]1O)C(=O)CCCCCNC(=O)CI` has a pKi [9] of 2.62, a pKi [11] of 2.72 and a Vmax (Rattus norvegicus [1]) of 0%. For the same compound, the Inactivation [13] was 1% and the Vmax (Rattus norvegicus [5]) was 0%.
Compound `O=C(CI)NCCNc1ncnc2c1ncn2[C@@H]1O[C@H](COP(=O)(O)OP(=O)(O)OP(=O)(O)O)[C@@H](O)[C@H]1O` has a Vmax (Rattus norvegicus [1]) of 5%, a Km (Rattus norvegicus [2]) of 400 µM and a Km (Rattus norvegicus [3]) of 1600 µM. For the same compound, the pKi [28] was 2.23 and the Vmax (Rattus norvegicus [5]) was 2%.
Work on `CN(CCCN(C)C(=O)CCCNc1ncnc2c1ncn2[C@@H]1O[C@H](COP(=O)(O)OP(=O)(O)OP(=O)(O)O)[C@@H](O)[C@H]1O)C(=O)CCCNC(=O)CI` yielded an Inactivation (Escherichia coli [29]) of 0%.
